Assay results taken from ChEMBL document CHEMBL1145466, “Effects of carbapenem exposure on the risk for digestive tract carriage of intensive care unit-endemic carbapenem-resistant Pseudomonas aeruginosa strains in critically ill patients” (2007).

Assays:
Pseudomonas aeruginosa [1] = test: Antimicrobial activity against carbapenem-resistant Pseudomonas aeruginosa isolate; assay type: functional
In short: (§1)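 P. aeruginosa isolates came from rectal and oropharyngeal swabs of ICU patients, plated on MacConkey agar and incubated at 37°C for 48 h. Gram-negative, oxidase-positive bacilli were identified by conventional biochemical tests. Intermediate isolates were scored as resistant. Clonality was checked by PFGE (6 V/cm, 14°C, 23 h, 5–25 s pulses), read by Tenover criteria.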

Pseudomonas aeruginosa [2] = test: Antimicrobial activity against carbapenem-resistant Pseudomonas aeruginosa assessed as percent resistant isolates; assay type: functional; in short: as §1

Structure (SMILES)	MIC (Pseudomonas aeruginosa [1]) [µg/mL]	Activity (Pseudomonas aeruginosa [2]) [%]
CC(O)[C@H]1C(=O)N2C(C(=O)O)=C(SCCNC=N)C[C@H]12 (single isomer, unassigned) [IMIPENEM ANHYDROUS]	≥ 8	100
NCC[C@H](O)C(=O)N[C@@H]1C[C@H](N)[C@@H](O[C@H]2O[C@H](CN)[C@@H](O)[C@H](O)[C@H]2O)[C@H](O)[C@H]1O[C@H]1O[C@H](CO)[C@@H](O)[C@H](N)[C@H]1O [AMIKACIN]	> 16	19
C[C@H]1[C@H](NC(=O)/C(=N\OC(C)(C)C(=O)O)c2csc(N)n2)C(=O)N1S(=O)(=O)O [AZTREONAM]	> 8	33
CC(C)(O/N=C(\C(=O)N[C@@H]1C(=O)N2C(C(=O)[O-])=C(C[n+]3ccccc3)CS[C@H]12)c1csc(N)n1)C(=O)O [CEFTAZIDIME]	> 8	28.5
O=C(O)c1cn(C2CC2)c2cc(N3CCNCC3)c(F)cc2c1=O [CIPROFLOXACIN]	≥ 2	59.5
C[C@@H](O)[C@H]1C(=O)N2C(C(=O)O)=C(S[C@@H]3CN[C@H](C(=O)N(C)C)C3)[C@H](C)[C@H]12 [MEROPENEM]	≥ 8	59.5
CCN1CCN(C(=O)N[C@@H](C(=O)N[C@@H]2C(=O)N3[C@@H]2SC(C)(C)[C@@H]3C(=O)O)c2ccccc2)C(=O)C1=O [PIPERACILLIN]	> 64	21
CC1(C)S[C@@H]2[C@H](NC(=O)[C@H](C(=O)O)c3ccsc3)C(=O)N2[C@H]1C(=O)O [TICARCILLIN]	> 64	28.5
NC[C@H]1O[C@H](O[C@H]2[C@H](O)[C@@H](O[C@H]3O[C@H](CO)[C@@H](O)[C@H](N)[C@H]3O)[C@H](N)C[C@@H]2N)[C@H](N)C[C@@H]1O [TOBRAMYCIN]	> 4	55
